Cneo AK release = Cryptococcus neoformans lysis via adenylate kinase release | lysis activity, % at 15 µM | AID 651654 | C. neoformans lysis, adenylate kinase release luminescence, 4 h; normalised: neutral wells 0, clomiphene wells 100 | 360,000 tested, 0.2% active;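 active = mean lysis activity across replicates of at least 80%, whatever share of replicates individually reach that level; inactive = mean lysis activity below 80%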
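Signal: Adenylate kinase release luminescence | Assay system: Log-phase Cryptococcus neoformans yeast cells | Input: Cells at 5 × 10^6 per mL | Buffer or medium: Fresh YPD growth medium | Compound: Single dose | Schedule: Static 4 h at 37 °C with compound, 1 h detection | Controls: Clomiphene | Read-out: Luminescence rise reflecting yeast cell lysis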
AF4-AF9 inh = MLL-AF4/AF9 protein interaction inhibition; P42568; AID 651704; 350,000 tested, 0.47% active; inhibition, % at 10 µM; AlphaScreen, biotin-AF4 peptide binding to FLAG-AF9;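 active = every replicate reaching a set inhibition limit, whatever the replicate mean, cut at about 25% in these data; inconclusive = mean inhibition reaches that limit but some replicates miss it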;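 note: 0% = plate neutral control median and 100% = total signal loss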
Target sequence (P42568 whole entry, looked up): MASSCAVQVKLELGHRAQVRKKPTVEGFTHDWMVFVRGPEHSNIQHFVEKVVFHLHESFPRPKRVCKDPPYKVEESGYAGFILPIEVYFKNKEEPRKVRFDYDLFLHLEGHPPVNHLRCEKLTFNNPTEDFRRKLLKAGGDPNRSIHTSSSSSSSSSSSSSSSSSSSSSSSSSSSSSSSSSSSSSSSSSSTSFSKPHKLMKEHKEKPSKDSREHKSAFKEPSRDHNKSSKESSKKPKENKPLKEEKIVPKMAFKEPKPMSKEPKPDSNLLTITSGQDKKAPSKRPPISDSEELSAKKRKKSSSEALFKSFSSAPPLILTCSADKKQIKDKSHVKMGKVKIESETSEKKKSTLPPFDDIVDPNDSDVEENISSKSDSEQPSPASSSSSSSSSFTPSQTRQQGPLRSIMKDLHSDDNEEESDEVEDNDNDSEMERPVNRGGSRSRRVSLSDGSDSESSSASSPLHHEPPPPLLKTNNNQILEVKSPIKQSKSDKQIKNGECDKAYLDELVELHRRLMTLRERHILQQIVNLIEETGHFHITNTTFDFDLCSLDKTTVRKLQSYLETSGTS
rRNA inh HTS = inhibitors of bacterial rRNA selective over humanized ribosomes; 350,000 tested, 1.6% active; GFP signal change (wild-type ribosome), % (no concentration beside the values); E. coli WT GFP vs humanized-ribosome RFP mutants, fluorescence, 24 h; active compounds read low; DMSO median 0, no signal -100;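 active = significant combined selectivity score with lowered wild-type GFP, culture density cut under 30%, mutant RFP and density less affected; inactive = any of these conditions unmet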
DENV2 CPE = DENV2-induced cell death inhibition. DENV2-infected cells, cytopathic effect rescue, plate reader. CPE inhibition, % at 9.99 µM. 350,000 tested, 1.7% active; in the data active = CPE inhibition above about 20%, passing the limit was not always enough; inconclusive = no clear call, values can overlap the other calls; tested in BHK-21 cells;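 note: 0% = median of neutral control wells and 100% = median of positive control wells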
S100A4 MyoIIA = inhibitors of human S100A4 binding to myosin IIA peptide | P26447 | 360,000 tested, 0.14% active | S100A4/TAMRA-MyoIIA peptide fluorescence polarization | inhibition, % at 10.7 µM;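 active = mean inhibition of at least 70% across replicates, with every replicate also reaching that level; inconclusive = mean inhibition reaches 70% but some replicates fall short; inactive = mean inhibition below 70%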
Target sequence (P26447 whole entry, looked up): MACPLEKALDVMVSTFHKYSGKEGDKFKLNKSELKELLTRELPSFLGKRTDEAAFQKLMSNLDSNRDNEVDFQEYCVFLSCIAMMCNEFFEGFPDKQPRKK
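Material: human S100A4 monomer with TAMRA-labelled myosin IIA peptide; buffer or medium: HEPES pH 7.2 with CaCl2, KCl, NaCl, DTT, Triton; compound dosing: one concentration per compound; schedule: 5 min incubation before reading; benchmarks: neutral control DMSO, positive control TFP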
PfHsp90 set2 = reduces growth (ATP signal) of yeast expressing P. falciparum Hsp90; S. cerevisiae expressing PfHsp90, BacTiter-Glo ATP, 48 h; yeast lacking PDR1 and PDR3 efflux regulators; inhibition, % at 9.4 µM; 310,000 tested, 0.32% active; AID 504621;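 active = every replicate shows inhibition above about 80%, whatever the replicate mean, limit read from the data; inconclusive = mean inhibition reaches the set limit but some replicate falls short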;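 note: 0% = DMSO neutral controls and 100% = 20 µM radicicol positive controls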
HepG2 cytotox = HepG2 cell cytotoxicity; shares compounds with rRNA inh HTS; HepG2 viability, ATP luminescence, 72 h; activity change, negative = cytotoxicity, unspecified at 26 µM; 30 tested, under 10 active;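 active = compounds whose fitted half-maximal signal-loss concentration is at most twice their highest valid dose; inconclusive = flat curve with 30 to 70% signal loss, or poor fit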
AID977621 = wild-type E. coli growth inhibition versus H69 humanized strain – H69 mutant RFP, wild-type GFP, cherry-pick, dose response | fluorescence, 24 h | shares compounds with rRNA inh HTS | activity change, negative = inhibition at 50 µM | 1,900 tested, under 10 active;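 active = Wild-type ribosome reporter drop at least double the humanized mutant ribosome reporter drop, growth loss under a set limit; inconclusive = no clear call, values can overlap the other calls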;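 note: wild-type GFP and H69 mutant RFP strains grown together 50/50 in each well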
AID977628 = E. coli growth inhibition, wild-type GFP versus h24 humanized RFP strain, dose response, h24 mutant RFP vs wild-type GFP, cherry-pick | shares compounds with rRNA inh HTS | E. coli WT GFP strain growth, fluorescence, 24 h | activity change, negative = inhibition at 50 µM | 1,900 tested, under 10 active | AID 977628;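 active = compound lowering the normal-ribosome reporter at least twice as much as the humanized-ribosome reporter, growth loss under a set limit; inconclusive = no clear call, values can overlap the other calls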;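 note: wild-type GFP and h24 humanized RFP strains co-cultured 1 to 1 per well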
An asterisk follows results filed as active; u = inconclusive; x = no result given; ! = not confirmed by another sample. Sampled rows, rich in hits. Any-hit rate of the full collection: about 3.2%.

SMILES | Cneo AK release | AF4-AF9 inh | rRNA inh HTS | DENV2 CPE | S100A4 MyoIIA | PfHsp90 set2 | AID977621 | AID977628 | others
COc1ccc(Nc2nc(N)c([N+](=O)[O-])c(N3CCCC3)n2)cc1 | 0 | 18 | -21* | -2 | 7 | 49 | 5.7 | -5.5
CN(C)S(=O)(=O)N1CCN(c2ccccc2Cl)CC1 | 3 | 1 | -21* | 3 | -1 | 2 | -0.038 | -7.4
CCOc1ccccc1/C=C/c1cc(C(=O)O)c2ccccc2n1 | x | 0 | -23* | -4 | -8 | -13 | -5.7 | x
CC1CCc2c(sc3ncn4c(SCC(=O)NCc5ccco5)nnc4c23)C1 (stereo not drawn) | -1 | 2 | -20* | 3 | 7 | -13 | -11 | -8.4
C[C@H]1CN([C@@H](C)CO)C(=O)c2cc(C#CCN(C)C)cnc2O[C@@H]1CN(C)C(=O)Nc1ccccc1F | -2 | 1 | 1 | -5 | -6 | x | x | x
O=C(c1cccnc1)N1C[C@H]2[C@@H](c3ccccc31)[C@H](CO)N2C(=O)Nc1ccccc1F | -2 | -1 | 3 | -4 | 24 | x | x | x
Clc1ccccc1C1CC(c2ccccc2)=Nc2ccccc2N1 (stereo not drawn) | x | x | -20* | u | -2 | -13 | x | u
Cc1ccc(C2(c3noc(CN(C)Cc4cccnc4)n3)CCCC2)cc1 | x | x | -31* | 3 | 3 | -8 | x | u
COc1ccc2c3c(n(C)c2c1)[C@H](CO)N(S(C)(=O)=O)CC31CCN(CC2CC2)CC1 | x | -3 | 2 | -8 | 13 | x | x | x
Cc1nc(N2CCC(C)CC2)c(C#N)c(C)c1[N+](=O)[O-] | x | -4 | -25* | 3 | -28 | x | 0.53 | -9.6
CC(=O)Oc1ccc(N(C(C)=O)S(=O)(=O)c2ccc(C)cc2)c2ccccc12 | x | 2 | -25* | -8 | -1 | -12 | -15 | x
OC[C@H]1[C@@H](c2ccc(-c3cccc(F)c3)cc2)[C@H]2CN(Cc3cncnc3)CCCCN21 | -2 | 4 | -3 | u | -4 | x | x | x
CCCCCCC(=O)N1CCCC(c2nc(-c3cccc(OC)c3)no2)C1 (stereo not drawn) | 2 | -2 | -31* | -3 | 3 | 22 | -5.8 | u
CC(C)NC(=O)N(C)C[C@H]1Oc2ccc(NC(=O)Nc3ccc4c(c3)OCO4)cc2CC(=O)N([C@H](C)CO)C[C@@H]1C | -2 | 2 | -4 | 0 | -1 | x | x | x
C[C@H]1CCCCO[C@@H](CN(C)C(=O)c2ccccc2)[C@@H](C)CN([C@@H](C)CO)C(=O)c2cc(NC(=O)Nc3ccc(C(F)(F)F)cc3)ccc2O1 | -4 | -1 | 0 | -10 | 0 | x | x | x
COc1ccc(C2CN=NC23CCCc2ccccc2C3=O)cc1 (stereo not drawn) | -1 | x | x | x | x | 62 | x | x
C[C@H]1CN([C@@H](C)CO)C(=O)c2cc(/C=C/c3ccccc3)cnc2O[C@@H]1CN(C)Cc1ccccc1 | 10 | 21 | 2 | 2 | 0 | x | x | x
Cc1ccc(NS(=O)(=O)c2ccc3c(c2)CCC(=O)N3)cc1C | 2 | 4 | -23*! | -5 | -2 | -27 | -3.4 | u
CCCCC(=O)NC(=S)NNC(=O)CCc1ccccc1 | 1 | 6 | -14 | 1 | -9 | -1 | x | x
CN(CC(=O)Nc1ccc(S(=O)(=O)N2CCCC2)cc1)CC(=O)Nc1ccc(F)c(F)c1F | x | 3 | -33* | x | -11 | 7 | -22 | u
O=C(Nc1nnc(-c2ccccn2)o1)c1cccc(Br)c1 | -2 | x | x | x | x | -47 | x | x
C[C@@H]1CN([C@H](C)CO)S(=O)(=O)c2ccc(C3=CCCC3)cc2O[C@H]1CN(C)C(=O)c1ccc(F)cc1 | 7 | -1 | -16 | x | 11 | x | x | x
COc1ccc(OC2C(=O)N(Cc3ccc4c(c3)OCO4)C2c2cccs2)cc1 (stereo not drawn) | 9 | 2 | -22* | -6 | 3 | -9 | -16 | x
Cc1c(Cc2ccccc2)sc(NC(=O)Cc2ccccc2)c1C(N)=O | 2 | x | -18* | x | 1 | 7 | -4.5 | -11
NCC[C@@H]1CC[C@@H](NS(=O)(=O)Cc2ccccc2)[C@H](CO)O1 | 56 | -1 | 1 | x | 3 | x | x | x
SMILES | Cneo AK release | AF4-AF9 inh | rRNA inh HTS | DENV2 CPE | S100A4 MyoIIA | PfHsp90 set2 | AID977621 | AID977628 | others
C[C@H]1CN([C@@H](C)CO)C(=O)c2cccc(NS(=O)(=O)c3ccc(F)cc3)c2O[C@H]1CN(C)Cc1ccccc1 | -2 | -3 | -1 | -10 | 13 | x | x | x
COc1ccc(CN2C(=O)NC(C)(c3ccc(C)cc3)C2=O)cc1F (stereo not drawn) | -2 | -7 | -22* | -10 | -3 | 5 | -9.9 | u
CCOC(=O)c1c(NC(=O)Cc2cccs2)sc(C)c1C | 0 | 1 | -34* | -6 | 0 | -10 | x | x | HepG2 cytotox=11
O=C(COC(=O)Cc1ccccc1F)Nc1ccc(Cl)cn1 | -3 | 0 | -18* | u | 0 | -7 | -12 | u
C[C@H](CO)N1C[C@H](C)[C@@H](CN(C)C(=O)CCCN(C)C)OCCCC[C@H](C)Oc2ccc(NC(=O)Nc3cccc4ccccc34)cc2C1=O | 1 | 16 | -2 | -2 | -29 | x | -7.8 | u
COc1ccc(N2CCN(CCOc3ccc4c(C)cc(=O)oc4c3)CC2)cc1 | -15 | 5 | 9 | -3 | -2 | -16 | x | x
CCOc1ccc(NC(=O)CCc2nnc3ccc(N4CCC(C)CC4)nn23)cc1 | 0 | 2 | -20* | -7 | -3 | 29 | -1.4 | x
COc1ccc(CC(=O)NCc2cccc(CNC(=O)Cc3ccc(OC)c(OC)c3)c2)cc1OC | 3 | 2 | 20 | 0 | 4 | 9 | x | x
COc1ccc(C#Cc2cnc3c(c2)C(=O)N([C@@H](C)CO)C[C@@H](C)[C@@H](CN(C)C(=O)CC2CC2)O3)cc1 | 1 | -3 | 0 | -5 | -3 | x | x | x
CC1CCCC(NC(=O)COC(=O)Cc2c[nH]c3ccccc23)C1C (stereo not drawn) | x | -2 | -29* | -4 | 3 | -2 | -14 | -13
Cc1noc(C)c1S(=O)(=O)Nc1ccc2c(c1)C(=O)N([C@@H](C)CO)C[C@H](C)[C@H](CN(C)Cc1ccncc1)O2 | -3 | -1 | -6 | 16 | -8 | x | x | x
CCN(C(=O)COC(=O)c1cn(-c2ccccc2)nc1-c1ccccc1)C1CCS(=O)(=O)C1 (stereo not drawn) | x | 4 | -39* | 4 | 4 | 10 | -24 | -12
CCC(C(=O)NC1CCCC1)n1c(-c2ccnc3ccccc23)nc2ccccc21 (stereo not drawn) | x | 1 | -14* | -4 | -1 | x | -16 | -14
Cc1cccc(N2CCN(Cc3nc(-c4ccc(F)cc4F)oc3C)CC2)n1 | 1 | 7 | -34* | -5 | -2 | x | -12 | -19
O=C(COC(=O)C1CC2C=CC1C2)Nc1ccc([N+](=O)[O-])cc1 (stereo not drawn) | -1 | 2 | -31* | 7 | -3 | 3 | -17 | -12
C[C@@H]1CCCCO[C@@H](CN(C)C(=O)CCCN(C)C)[C@H](C)CN([C@H](C)CO)C(=O)c2cc(NC(=O)Cc3ccccc3)ccc2O1 | 2 | -2 | 3 | -2 | -8 | x | x | x
CC(C)OC(=O)c1sc2nc(-c3ccccc3)ccc2c1N | -4 | 1 | -26* | -3 | -2 | -28 | 0.58 | u
